Test results published in ChEMBL document CHEMBL1134286, “Novel erythromycin derivatives with aryl groups tethered to the C-6 position are potent protein synthesis inhibitors and active against multidrug-resistant respiratory pathogens” (J Med Chem, 2001).
Values after ≈ are worked out from the molar mass of the structure shown.

Key:
Streptococcus pneumoniae [1] = assay: Minimum inhibitory concentration against Streptococcus pneumoniae 5649 efflux; assay type: functional
Procedure, shortened: (§1)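 MICs were determined by agar dilution following National Committee for Clinical Laboratory Standards recommendations. Values are in µg/mL.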

[2] = Minimum inhibitory concentration against Streptococcus pyogenes 930MLSB; assay type: functional; procedure, shortened: as §1
Staphylococcus aureus [3] = assay: Minimum inhibitory concentration against Staphylococcus aureus A 5177 MLSB-i; assay type: functional; procedure, shortened: as §1
[4] = Minimum inhibitory concentration against Streptococcus pyogenes PIU2548 efflux; assay type: functional; procedure, shortened: as §1
Mus musculus [5] = species: Mus musculus; assay: Mouse protection tests for effective dose against Staphylococcus aureus 10649 ((erythromycin susceptible strain)) infected mice; assay type: functional
Mus musculus [6] = species: Mus musculus; assay: Mouse protection tests for effective dose against Streptococcus pneumoniae 6303 ((erythromycin susceptible strain)) infected mice; assay type: functional
[7] = Minimum inhibitory concentration against Streptococcus pyogenes EES 61 Ery-S; assay type: functional; procedure, shortened: as §1
Staphylococcus aureus [8] = assay: Minimum inhibitory concentration against Staphylococcus aureus 10649 (erythromycin susceptible strain); assay type: functional; procedure, shortened: as §1
Staphylococcus aureus [9] = assay: Minimum inhibitory concentration against Staphylococcus aureus ATCC 6538PEry-S; assay type: functional; conditions: ATCC 6538P; procedure, shortened: as §1
[10] = Minimum inhibitory concentration against Streptococcus pneumoniae 5737 MLSB; assay type: functional; procedure, shortened: as §1
Staphylococcus aureus [11] = assay: Minimum inhibitory concentration against Staphylococcus aureus A 5278 MLSB-c; assay type: functional; procedure, shortened: as §1
Streptococcus pneumoniae [12] = assay: Minimum inhibitory concentration against Streptococcus pneumoniae ATCC 6303 Ery-S; assay type: functional; procedure, shortened: as §1
Streptococcus pneumoniae [13] = assay: Minimum inhibitory concentration against Streptococcus pneumoniae 6303 (erythromycin susceptible strain); assay type: functional; procedure, shortened: as §1
[14] = Minimum inhibitory concentration against Haemophilus influenzae DILL Amp-R; assay type: functional; procedure, shortened: as §1
Streptococcus pneumoniae [15] = assay: Cell free inhibiting activity against MLSB-resistant strain Streptococcus pneumoniae 1813 (methylated ribosomes for transcription/translation assay)
Streptococcus pneumoniae [16] = assay: Cell free inhibiting activity against erythromycin-susceptible strain Streptococcus pneumoniae 5635 (Wild type ribosomes for transcription/translation assay); assay type: functional
Procedure, shortened: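 Cell-free coupled transcription/translation assay using bacterial ribosome S-30 extracts. Wild-type ribosomes were isolated from the erythromycin-susceptible strain S. pneumoniae 5635. Inhibition is reported as IC50 (µM).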

Streptococcus pneumoniae [17] = assay: Cell free inhibiting activity against erythromycin-susceptible strain Streptococcus pneumoniae 5635 (Wild type ribosomes for transcription/translation assay)

Row | Structure (SMILES) | MIC (Streptococcus pneumoniae [1]) [µg/mL] | MIC [2] [µg/mL] | MIC (Staphylococcus aureus [3]) [µg/mL] | MIC [4] [µg/mL] | ED50 (Mus musculus [5]) [mg/kg] | ED50 (Mus musculus [6]) [mg/kg] | MIC [7] [µg/mL] | MIC (Staphylococcus aureus [8]) [µg/mL] | MIC (Staphylococcus aureus [9]) [µg/mL] | MIC [10] [µg/mL] | MIC (Staphylococcus aureus [11]) [µg/mL] | MIC (Streptococcus pneumoniae [12]) [µg/mL] | MIC (Streptococcus pneumoniae [13]) [µg/mL] | MIC [14] [µg/mL] | IC50 (Streptococcus pneumoniae [15]) [nM] | IC50 (Streptococcus pneumoniae [16]) [nM] | IC50 (Streptococcus pneumoniae [17]) [nM]
1 | CC[C@H]1OC(=O)[C@H](C)C(=O)[C@H](C)[C@@H](O[C@@H]2O[C@H](C)C[C@H](N(C)C)[C@H]2O)[C@](C)(OC/C=C/c2cnc3ccccc3c2)C[C@@H](C)C2=NCCN3C(=O)O[C@@]1(C)[C@H]3[C@H]2C | 1 (≈ 1.26 µM) | 16 (≈ 20.2 µM) | 0.05 (≈ 0.0632 µM) | 2 (≈ 2.53 µM) | 60.4 | 23.5 | 0.06 (≈ 0.0759 µM) | 0.05 (≈ 0.0632 µM) | 0.05 (≈ 0.0632 µM) | 128 (≈ 162 µM) | > 100 | 0.06 (≈ 0.0759 µM) | 0.06 (≈ 0.0759 µM) | 4 (≈ 5.06 µM) |  |  | 
2 | CC[C@H]1OC(=O)[C@H](C)C(=O)[C@H](C)[C@@H](O[C@@H]2O[C@H](C)C[C@H](N(C)C)[C@H]2O)[C@](C)(OCCCc2cnc3ccccc3c2)C[C@@H](C)C(=O)[C@H](C)[C@H]2NC(=O)O[C@@]21C | 0.25 (≈ 0.326 µM) | 4 (≈ 5.21 µM) | 0.1 (≈ 0.13 µM) | 0.25 (≈ 0.326 µM) | 27.1 | 33 | 0.004 (≈ 0.00521 µM) | 0.1 (≈ 0.13 µM) | 0.1 (≈ 0.13 µM) | 8 (≈ 10.4 µM) | > 100 | 0.015 (≈ 0.0195 µM) | 0.015 (≈ 0.0195 µM) | 2 (≈ 2.6 µM) |  |  | 
3 | C=CCO[C@]1(C)C[C@@H](C)C(=O)[C@H](C)[C@H]2NC(=O)O[C@]2(C)[C@@H](CC)OC(=O)[C@H](C)C(=O)[C@H](C)[C@H]1O[C@@H]1O[C@H](C)C[C@H](N(C)C)[C@H]1O | 0.25 (≈ 0.391 µM) | > 64 | 1.56 (≈ 2.44 µM) | 1 (≈ 1.57 µM) |  |  | 0.25 (≈ 0.391 µM) |  | 0.78 (≈ 1.22 µM) | > 64 | > 100 | 0.5 (≈ 0.783 µM) |  | 64 (≈ 100 µM) | > 500000 | 350 | 
4 | CC[C@H]1OC(=O)[C@H](C)C(=O)[C@H](C)[C@@H](O[C@@H]2O[C@H](C)C[C@H](N(C)C)[C@H]2O)[C@](C)(OC/C=C/c2ccc3ncncc3c2)C[C@@H](C)C(=O)[C@H](C)[C@H]2NC(=O)O[C@@]21C | 0.25 (≈ 0.326 µM) | 2 (≈ 2.61 µM) | 0.2 (≈ 0.261 µM) | 0.5 (≈ 0.652 µM) | 9.2 | 40.3 | 0.03 (≈ 0.0391 µM) | 0.2 (≈ 0.261 µM) | 0.2 (≈ 0.261 µM) | 0.5 (≈ 0.652 µM) | > 100 | 0.03 (≈ 0.0391 µM) | 0.03 (≈ 0.0391 µM) | 4 (≈ 5.22 µM) |  |  | 
5 | CC[C@H]1OC(=O)[C@H](C)C(=O)[C@H](C)[C@@H](O[C@@H]2O[C@H](C)C[C@H](N(C)C)[C@H]2O)[C@](C)(OC/C=C/c2cnc3ccncc3c2)C[C@@H](C)C(=O)[C@H](C)[C@H]2NC(=O)O[C@@]21C | 0.5 (≈ 0.652 µM) | 4 (≈ 5.22 µM) | 0.05 (≈ 0.0652 µM) | 0.5 (≈ 0.652 µM) | 12.5 | > 50 | 0.015 (≈ 0.0196 µM) | 0.05 (≈ 0.0652 µM) | 0.05 (≈ 0.0652 µM) | 0.25 (≈ 0.326 µM) | > 100 | 0.008 (≈ 0.0104 µM) | 0.008 (≈ 0.0104 µM) | 2 (≈ 2.61 µM) |  |  | 
6 | CC[C@H]1OC(=O)[C@H](C)C(=O)[C@H](C)[C@@H](O[C@@H]2O[C@H](C)C[C@H](N(C)C)[C@H]2O)[C@](C)(OC/C=C/c2cnc3cccnc3c2)C[C@@H](C)C(=O)[C@H](C)[C@H]2NC(=O)O[C@@]21C | 1 (≈ 1.3 µM) | 2 (≈ 2.61 µM) | 0.05 (≈ 0.0652 µM) | 0.5 (≈ 0.652 µM) | 12.5 | 17.3 | 0.03 (≈ 0.0391 µM) | 0.05 (≈ 0.0652 µM) | 0.05 (≈ 0.0652 µM) | 0.25 (≈ 0.326 µM) | > 100 | 0.015 (≈ 0.0196 µM) | 0.015 (≈ 0.0196 µM) | 2 (≈ 2.61 µM) | 25000 |  | 100
7 | CC[C@H]1OC(=O)[C@H](C)C(=O)[C@H](C)[C@@H](O[C@@H]2O[C@H](C)C[C@H](N(C)C)[C@H]2O)[C@](C)(OC/C=C/c2cnc3ccsc3c2)C[C@@H](C)C(=O)[C@H](C)[C@H]2NC(=O)O[C@@]21C | 0.25 (≈ 0.324 µM) | 1 (≈ 1.3 µM) | 0.05 (≈ 0.0648 µM) | 0.25 (≈ 0.324 µM) | > 50 |  | 0.008 (≈ 0.0104 µM) | 0.05 (≈ 0.0648 µM) | 0.05 (≈ 0.0648 µM) | 0.5 (≈ 0.648 µM) | > 100 | 0.004 (≈ 0.00518 µM) | 0.004 (≈ 0.00518 µM) | 2 (≈ 2.59 µM) | 150000 | 70 | 
8 | CC[C@H]1OC(=O)[C@H](C)C(=O)[C@H](C)[C@@H](O[C@@H]2O[C@H](C)C[C@H](N(C)C)[C@H]2O)[C@](C)(OC/C=C/c2cnc3ccccc3c2)C[C@@H](C)C(=O)[C@H](C)[C@@H](O)[C@]1(C)O | 0.25 (≈ 0.337 µM) | 100 (≈ 135 µM) | 0.2 (≈ 0.27 µM) | 0.1 (≈ 0.135 µM) | 27.2 | > 40 | 0.2 (≈ 0.27 µM) | 0.2 (≈ 0.27 µM) | 0.2 (≈ 0.27 µM) | 16 (≈ 21.6 µM) | > 100 | 0.03 (≈ 0.0405 µM) | 0.03 (≈ 0.0405 µM) | 16 (≈ 21.6 µM) |  |  | 
9 | CC[C@H]1OC(=O)[C@H](C)C(=O)[C@H](C)[C@@H](O[C@@H]2O[C@H](C)C[C@H](N(C)C)[C@H]2O)[C@](C)(OC/C=C/c2ccccc2)C[C@@H](C)C(=O)[C@H](C)[C@H]2NC(=O)O[C@@]21C | 0.25 (≈ 0.35 µM) | 64 (≈ 89.5 µM) | 0.1 (≈ 0.14 µM) | 0.25 (≈ 0.35 µM) | 30.2 | > 40 | 0.03 (≈ 0.042 µM) | 0.1 (≈ 0.14 µM) | 0.1 (≈ 0.14 µM) | 64 (≈ 89.5 µM) | > 100 | 0.03 (≈ 0.042 µM) | 0.03 (≈ 0.042 µM) | 4 (≈ 5.6 µM) |  |  | 
10 | CC[C@H]1OC(=O)[C@H](C)C(=O)[C@H](C)[C@@H](O[C@@H]2O[C@H](C)C[C@H](N(C)C)[C@H]2O)[C@](C)(OCCNCCc2ccccc2)C[C@@H](C)C(=O)[C@H](C)[C@H]2NC(=O)O[C@@]21C | 2 (≈ 2.68 µM) | > 128 | 0.1 (≈ 0.134 µM) | 2 (≈ 2.68 µM) |  |  | 0.03 (≈ 0.0402 µM) |  | 0.2 (≈ 0.268 µM) | > 128 | > 100 | 0.03 (≈ 0.0402 µM) |  | 4 (≈ 5.36 µM) |  |  | 
11 | CC[C@H]1OC(=O)[C@H](C)C(=O)[C@H](C)[C@@H](O[C@@H]2O[C@H](C)C[C@H](N(C)C)[C@H]2O)[C@](C)(OC/C=C/c2ccc3nccnc3c2)C[C@@H](C)C(=O)[C@H](C)[C@H]2NC(=O)O[C@@]21C | 0.5 (≈ 0.652 µM) | 1 (≈ 1.3 µM) | 0.1 (≈ 0.13 µM) | 0.25 (≈ 0.326 µM) | < 6.25 | 33.1 | 0.03 (≈ 0.0391 µM) | 0.1 (≈ 0.13 µM) | 0.1 (≈ 0.13 µM) | 0.25 (≈ 0.326 µM) | > 100 | 0.015 (≈ 0.0196 µM) | 0.015 (≈ 0.0196 µM) | 2 (≈ 2.61 µM) | 40000 |  | 80
12 | CC[C@H]1OC(=O)[C@H](C)C(=O)[C@H](C)[C@@H](O[C@@H]2O[C@H](C)C[C@H](N(C)C)[C@H]2O)[C@](C)(OC)C[C@@H](C)C(=O)[C@H](C)[C@H]2N(CCCCn3cnc(-c4cccnc4)c3)C(=O)O[C@]12C [TELITHROMYCIN] |  |  |  |  | 12.5 | 34.1 |  | 0.1 (≈ 0.123 µM) |  |  |  |  | 0.004 (≈ 0.00493 µM) |  |  |  | 
